From PubChem BioAssay
GalR3 antag: GalR3 antagonists in HEK293 cells, primary screen, cell-based, fluorescence readout. inhibition, % at 3 µM. 360,000 compounds, 0.44% hits. HEK293 GalR3-CNG cAMP membrane potential fluorescence; galR3 body fused to GalR1 C-terminus. Galanin receptor type 3 (Homo sapiens), O60755;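 active means inhibition above the screen-wide average plus 3 SD, cut at about 13% in these data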;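 further: forskolin and galanin both at EC90 stimulate the cells; cAMP rise reported by CNG channel membrane potential dye signal; 0% = forskolin plus galanin with DMSO and 100% = forskolin alone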
Env fusion inh: inhibitors of HIV-1 Env-driven cell-cell fusion, primary screen, HeLa-JRFL effector, CEM21 target cells, luciferase | inhibition, % at 12.3 µM | 360,000 compounds, 1.1% hits | AID 651610, 2012;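 active means mean replicate inhibition score of at least 50 and every replicate individually at or above 50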;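 further: 0% = plate neutral controls and 100% = maraviroc near 300 nM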
V-ATPase pH: regulators of yeast V-ATPase proton pumping, primary screen, pHLuorin cytosolic pH fluorescence. S. cerevisiae. response, % at 10 µM. 350,000 compounds, 0.37% hits; in the data active means response mostly above about 7.3%, no sharp cut-off; inactive means mostly below about 5.4%; further: actives read high
FXN GAA850 act: FXN promoter activators, primary screen, cell-based, luciferase luminescence, HEK293 lucGAA850; HEK293 lucGAA850 FXN promoter luciferase reporter, 24 h; percent of 10 µM SAHA response; activation, % at 6 µM; 360,000 compounds, 0.56% hits; AID 540364, 2011;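 active means activation above the average of all compounds screened plus 3 SD, cutoff fixed separately per campaign, cut at about 7.5% in these data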;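 further: 0% = DMSO wells and 100% = 10 µM SAHA wells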
NR2E3 ag-1: inhibitors of NR2E3-RetCOR corepressor binding, primary screen, NR2E3 agonist project, biochemical, TR-FRET, GST-NR2E3, biotin-RetCOR; AID 2300, 2010; inhibition of corepressor binding, % at 4.78 µM; 1536-well; 320,000 compounds, 0.12% hits; Photoreceptor-specific nuclear receptor (Homo sapiens), Q9Y5X4;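 active means percent inhibition above the cutoff of mean plus 3 SD of all tested compounds, set per screening campaign, cut at about 20% in these data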;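 further: 0% = DMSO wells and 100% = biotin wells as full block of FRET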
Target sequence (Q9Y5X4 whole entry, looked up): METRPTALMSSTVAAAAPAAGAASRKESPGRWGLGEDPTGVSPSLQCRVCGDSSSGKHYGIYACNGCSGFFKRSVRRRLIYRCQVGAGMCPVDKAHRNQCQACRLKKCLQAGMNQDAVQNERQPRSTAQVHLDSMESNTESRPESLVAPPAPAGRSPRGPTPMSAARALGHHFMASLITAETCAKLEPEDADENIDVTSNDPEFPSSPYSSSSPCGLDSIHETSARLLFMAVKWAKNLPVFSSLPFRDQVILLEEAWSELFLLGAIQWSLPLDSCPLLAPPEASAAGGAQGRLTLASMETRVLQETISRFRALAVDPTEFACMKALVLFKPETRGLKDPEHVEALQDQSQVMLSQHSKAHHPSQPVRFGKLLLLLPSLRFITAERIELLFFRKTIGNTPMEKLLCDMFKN
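System: GST-NR2E3 and biotin-RetCOR proteins; probe or stimulus: 7 nM biotin-RetCOR; doses: compound at 4.8 µM, single dose; schedule: Compound–protein incubation for 5 h at 4 °C; detection: time-resolved FRET; read-out: percent inhibition; controls: biotin wells as high control, 0.6% DMSO wells as low control; format: 1536-well plates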
NR2E3 ag-2: NR2E3 agonists in two-hybrid cells, primary screen, cell-based, luminescence, CHO-S, Gal4-NCOR/VP16-NR2E3 | Photoreceptor-specific nuclear receptor (Homo sapiens), Q9Y5X4 | luciferase | inhibition of corepressor binding, % at 3.98 µM | 360,000 compounds, 0.35% hits;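 active means inhibition above the mean of all tested compounds plus 3 SD, cut at about 70% in these data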;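 further: 0% = DMSO with NR2E3 transfected cells and 100% = cells lacking NR2E3 construct; higher means lower luciferase signal from less NR2E3 corepressor binding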
* hit, by the source's call; · = no result shown; [ ] = another dose, or the depositor's remark. A selection: hits, their analogues and other compounds. The true share with any hit is near 2.2%.

SMILES	GalR3 antag	Env fusion inh	V-ATPase pH	FXN GAA850 act	NR2E3 ag-1	NR2E3 ag-2
COc1ccc(C(CCNCc2ccc(N(C)C)cc2)c2ccccc2)cc1 (stereo not drawn)	-9	69*	0	2	3	8
CN1C(=O)c2cc(NC(=O)C3CCCCC3)ccc2OC[C@@H]2O[C@H](CC(=O)NCc3ccccc3F)CC[C@@H]21	·	30[16.7 µM]	·	·	·	·
C[C@@H]1CN([C@H](C)CO)C(=O)c2cccc(NC(=O)Nc3ccc(C(F)(F)F)cc3)c2O[C@H]1CN(C)C(=O)Nc1cccc2ccccc12	·	78*[16.7 µM]	·	·	·	·
O=C(COC(=O)/C=C/c1cccc(F)c1)Nc1ccc2[nH]c(=O)[nH]c2c1	-5	5	0	-1	-1	-10
CNC[C@@H]1Oc2c(N)cccc2C(=O)N([C@@H](C)CO)C[C@@H]1C	·	62*[16.7 µM]	·	·	·	·
C[C@@H]1CCCCO[C@@H](CN(C)S(C)(=O)=O)[C@H](C)CN([C@H](C)CO)C(=O)c2cc(NC(=O)Cc3ccccc3)ccc2O1	·	-37[16.7 µM]	·	·	·	·
C[C@@H]1CN([C@@H](C)CO)C(=O)Cc2cc(NC(=O)CCN3CCOCC3)ccc2O[C@H]1CN(C)CC1CCCCC1	·	-20[16.7 µM]	·	·	·	·
Cc1[nH]c2ccccc2c1/C=N\NC(=O)c1ccccc1Cl	-5	70*	-3	0	·	6
CCC/C=C(\CCC)C(NS(=O)(=O)c1cccc2cccnc12)c1ccc(C(=O)OC)cc1 (stereo not drawn)	-6	90*	·	·	2	·
c1coc(-c2nc3c4ccccc4ccn3c2Cc2ccsc2)c1	-1	63*	·	·	·	·
C[C@@H]1CN([C@@H](C)CO)C(=O)c2cc(-c3ccc(F)cc3)cnc2O[C@H]1CN(C)Cc1ccc(F)cc1	·	19[16.7 µM]	·	·	·	·
COc1cccc(NC(=O)CSc2nnc(Cc3cccs3)n2-c2ccc(C)cc2)c1	-6	84*	1	-2	2	-5
CC(C)(C)c1ccc(-n2ncc3c2CCCC3NC(=O)c2ccncc2)cc1 (stereo not drawn)	-4	23	1	0	0	-3
CC(C)C[C@@H](COCc1ccc(C(F)(F)F)cc1)N1CCN(C(=O)c2ccc(C(F)(F)F)cc2)CCC1=O	-6	46	·	·	·	5
C[C@@H]1CN([C@@H](C)CO)C(=O)c2cc(NC(=O)C3CC3)ccc2O[C@H]1CN(C)Cc1ccncc1	·	-6[16.7 µM]	·	·	·	·
CN(C)c1ccc(NC(=O)CSc2nc(N)c(C(=O)Nc3ccc(N(C)C)cc3)s2)cc1	-4	41*	-4	3	-3	-21
CCOC(=O)Cc1c(C)nc2c(-c3ccc(OC)cc3)c(C)nn2c1C	-7	64*	-1	1	1	-24
N#C/C(=N\Nc1cccc(Cl)c1)C(=O)c1ccccc1	-4	22	-7	1	5	102*
CC(C)CC(=O)N1CC=CC[C@@H](c2ccc(Cl)cc2)N(Cc2ccc(Cl)cc2)C(=O)[C@@H]1Cc1ccccc1	-6	76*	1	0	·	-1
COc1ccc(C(=O)Nc2ccc3c(c2)OC[C@H](C)NC[C@@H](C)[C@@H](OC)CN(C)C3=O)cc1	·	21[16.7 µM]	·	·	·	·
C[C@H](CO)N1C[C@H](C)[C@H](CN(C)S(=O)(=O)c2ccc(F)cc2)Oc2ccc(NC(=O)Cc3cn(C)c4ccccc34)cc2CC1=O	·	56*[16.7 µM]	·	·	·	·
O=C(C[C@H]1C=C[C@@H](NC(=O)c2ccncc2)[C@H](CO)O1)NCC1CCCCC1	·	15[16.7 µM]	·	·	·	·
CCNC(=O)[C@H]1[C@H](CO)[C@H]2Cn3c(ccc(-c4cncnc4)c3=O)[C@H]2N1Cc1ccc2c(c1)OCO2	·	4[16.7 µM]	·	·	·	·
